Active and inactive are the calls of the source. The rule behind the calls is not given here.
Test system: Rattus norvegicus
Experiment: Increase in paw weight in Fischer rats at 300 umol/kg, ip
Format: functional
Conditions: not given
How it was run: (§1)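 Carrageenan paw edema in rats; compounds given ip at 300 µmol/kg. Read-out % paw weight increase versus controls, converted to % edema inhibition; mean of 4-9 rats from two independent experiments, Student's t test.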

| Compound | Activity |
| --- | --- |
| CCOC(=O)C(CS)NC(=O)C1CCCN1C(=O)C(C)c1ccc2cc(OC)ccc2c1 (stereo unspecified) | 44.6% |
| COc1ccc2cc(C(C)C(=O)N3CC(O)CC3C(=O)NCCS)ccc2c1 (stereo unspecified) | 44.4% |
| COc1ccc2c(c1)c(CC(=O)N1CCCC1C(=O)NCCS)c(C)n2C(=O)c1ccc(Cl)cc1 (stereo unspecified) | 48.5% |
| COc1ccc2cc([C@H](C)C(=O)O)ccc2c1 [NAPROXEN] | 28.7% |
| CCOC(=O)C(CS)NC(=O)C1CCCCN1C(=O)C(C)c1ccc2cc(OC)ccc2c1 (stereo unspecified) | 34.9% |
| COc1ccc2cc(C(C)C(=O)N3CCCC3C(=O)NCCS)ccc2c1 (stereo unspecified) | 42.9% |
| CCOC(=O)C(CS)NC(=O)C1CCCN1C(=O)Cc1c(C)n(C(=O)c2ccc(Cl)cc2)c2ccc(OC)cc12 (stereo unspecified) | 50.1% |
| COc1ccc2c(c1)c(CC(=O)O)c(C)n2C(=O)c1ccc(Cl)cc1 [INDOMETHACIN] | 27% |

Test system: Radical scavenging activity
Experiment: Inhibition of lipid peroxidation of rat hepatic microsomal membrane lipids
Format: functional, Liver
Conditions: not given

| IC50 | Compound |
| --- | --- |
| 320 µM | CCOC(=O)C(CS)NC(=O)C1CCCN1C(=O)C(C)c1ccc2cc(OC)ccc2c1 (stereo unspecified) |
| 122 µM | CCOC(=O)C(CS)NC(=O)C1CCCCN1C(=O)C(C)c1ccc2cc(OC)ccc2c1 (stereo unspecified) |
| 390 µM | CCOC(=O)C(CS)NC(=O)C1CCCN1C(=O)Cc1c(C)n(C(=O)c2ccc(Cl)cc2)c2ccc(OC)cc12 (stereo unspecified) |

Test system: Radical scavenging activity
Experiment: DPPH radical scavenging activity at 0.2 mM
Format: functional
Conditions: not given
How it was run: (§2)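 Radical scavenging measured as % interaction with stable free radical DPPH (0.2 mM) after 30 min incubation, compounds at 0.2, 0.1 and 0.05 mM.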

| Compound | Activity |
| --- | --- |
| CCOC(=O)C(CS)NC(=O)C1CCCN1C(=O)C(C)c1ccc2cc(OC)ccc2c1 (stereo unspecified) | 86.3% |
| COc1ccc2cc(C(C)C(=O)N3CC(O)CC3C(=O)NCCS)ccc2c1 (stereo unspecified) | 56.2% |
| COc1ccc2c(c1)c(CC(=O)N1CCCC1C(=O)NCCS)c(C)n2C(=O)c1ccc(Cl)cc1 (stereo unspecified) | inactive |
| CCOC(=O)C(CS)NC(=O)C1CCCCN1C(=O)C(C)c1ccc2cc(OC)ccc2c1 (stereo unspecified) | 76.7% |
| COc1ccc2cc(C(C)C(=O)N3CCCC3C(=O)NCCS)ccc2c1 (stereo unspecified) | 78.9% |
| CCOC(=O)C(CS)NC(=O)C1CCCN1C(=O)Cc1c(C)n(C(=O)c2ccc(Cl)cc2)c2ccc(OC)cc12 (stereo unspecified) | 69.7% |

Test system: Radical scavenging activity
Experiment: DPPH radical scavenging activity at 0.1 mM
Format: functional
Conditions: not given
How it was run: as §2

| Compound | Activity |
| --- | --- |
| CCOC(=O)C(CS)NC(=O)C1CCCN1C(=O)C(C)c1ccc2cc(OC)ccc2c1 (stereo unspecified) | 61.9% |
| COc1ccc2cc(C(C)C(=O)N3CC(O)CC3C(=O)NCCS)ccc2c1 (stereo unspecified) | 36.5% |
| COc1ccc2c(c1)c(CC(=O)N1CCCC1C(=O)NCCS)c(C)n2C(=O)c1ccc(Cl)cc1 (stereo unspecified) | inactive |
| CCOC(=O)C(CS)NC(=O)C1CCCCN1C(=O)C(C)c1ccc2cc(OC)ccc2c1 (stereo unspecified) | 46% |
| COc1ccc2cc(C(C)C(=O)N3CCCC3C(=O)NCCS)ccc2c1 (stereo unspecified) | 56.3% |
| CCOC(=O)C(CS)NC(=O)C1CCCN1C(=O)Cc1c(C)n(C(=O)c2ccc(Cl)cc2)c2ccc(OC)cc12 (stereo unspecified) | 44.2% |

Test system: Radical scavenging activity
Experiment: DPPH radical scavenging activity at 0.05 mM
Format: functional
Conditions: not given
How it was run: as §2

| Compound | Activity |
| --- | --- |
| CCOC(=O)C(CS)NC(=O)C1CCCN1C(=O)C(C)c1ccc2cc(OC)ccc2c1 (stereo unspecified) | 32.1% |
| COc1ccc2cc(C(C)C(=O)N3CC(O)CC3C(=O)NCCS)ccc2c1 (stereo unspecified) | 21.3% |
| COc1ccc2c(c1)c(CC(=O)N1CCCC1C(=O)NCCS)c(C)n2C(=O)c1ccc(Cl)cc1 (stereo unspecified) | inactive |
| CCOC(=O)C(CS)NC(=O)C1CCCCN1C(=O)C(C)c1ccc2cc(OC)ccc2c1 (stereo unspecified) | 23.5% |
| COc1ccc2cc(C(C)C(=O)N3CCCC3C(=O)NCCS)ccc2c1 (stereo unspecified) | 28.8% |
| CCOC(=O)C(CS)NC(=O)C1CCCN1C(=O)Cc1c(C)n(C(=O)c2ccc(Cl)cc2)c2ccc(OC)cc12 (stereo unspecified) | 31.1% |

Test system: Rattus norvegicus
Experiment: Anti-inflammatory activity against paw edema induced by carrageenan in fischer rat at 300 umol/kg, ip
Format: functional
Conditions: not given
How it was run: as §1

| Compound | inhibition in vivo at 300 µmol/kg |
| --- | --- |
| CCOC(=O)C(CS)NC(=O)C1CCCN1C(=O)C(C)c1ccc2cc(OC)ccc2c1 (stereo unspecified) | 23.7% |
| COc1ccc2cc(C(C)C(=O)N3CC(O)CC3C(=O)NCCS)ccc2c1 (stereo unspecified) | 24.1% |
| COc1ccc2c(c1)c(CC(=O)N1CCCC1C(=O)NCCS)c(C)n2C(=O)c1ccc(Cl)cc1 (stereo unspecified) | 17% |
| COc1ccc2cc([C@H](C)C(=O)O)ccc2c1 [NAPROXEN] | 51% |
| CCOC(=O)C(CS)NC(=O)C1CCCCN1C(=O)C(C)c1ccc2cc(OC)ccc2c1 (stereo unspecified) | 50.7% |
| COc1ccc2cc(C(C)C(=O)N3CCCC3C(=O)NCCS)ccc2c1 (stereo unspecified) | 26.7% |
| CCOC(=O)C(CS)NC(=O)C1CCCN1C(=O)Cc1c(C)n(C(=O)c2ccc(Cl)cc2)c2ccc(OC)cc12 (stereo unspecified) | 14.3% |
| COc1ccc2c(c1)c(CC(=O)O)c(C)n2C(=O)c1ccc(Cl)cc1 [INDOMETHACIN] | 53.9% |

Test system: Rattus norvegicus
Experiment: Inhibition of arthritis in rat at 300-600 umol/kg, id
Format: functional
Conditions: not given
How it was run: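 Arthritis induced in rats by id injection of complete Freund's adjuvant; compounds dosed 300-600 µmol/kg for 14 days, arthritic score assessed day 15 post adjuvant, % inhibition versus controls; mean of 4-6 rats, Student's t test.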

| Compound | Inhibition |
| --- | --- |
| CCOC(=O)C(CS)NC(=O)C1CCCN1C(=O)C(C)c1ccc2cc(OC)ccc2c1 (stereo unspecified) | 100% |
| COc1ccc2c(c1)c(CC(=O)N1CCCC1C(=O)NCCS)c(C)n2C(=O)c1ccc(Cl)cc1 (stereo unspecified) | 50.8% |
| COc1ccc2cc(C(C)C(=O)N3CCCC3C(=O)NCCS)ccc2c1 (stereo unspecified) | 51.6% |
| CCOC(=O)C(CS)NC(=O)C1CCCN1C(=O)Cc1c(C)n(C(=O)c2ccc(Cl)cc2)c2ccc(OC)cc12 (stereo unspecified) | 77.4% |

Biological target: T1, Seed linoleate 13S-lipoxygenase-1 (Glycine max, UniProt P08170)
T1 sequence (P08170 whole entry): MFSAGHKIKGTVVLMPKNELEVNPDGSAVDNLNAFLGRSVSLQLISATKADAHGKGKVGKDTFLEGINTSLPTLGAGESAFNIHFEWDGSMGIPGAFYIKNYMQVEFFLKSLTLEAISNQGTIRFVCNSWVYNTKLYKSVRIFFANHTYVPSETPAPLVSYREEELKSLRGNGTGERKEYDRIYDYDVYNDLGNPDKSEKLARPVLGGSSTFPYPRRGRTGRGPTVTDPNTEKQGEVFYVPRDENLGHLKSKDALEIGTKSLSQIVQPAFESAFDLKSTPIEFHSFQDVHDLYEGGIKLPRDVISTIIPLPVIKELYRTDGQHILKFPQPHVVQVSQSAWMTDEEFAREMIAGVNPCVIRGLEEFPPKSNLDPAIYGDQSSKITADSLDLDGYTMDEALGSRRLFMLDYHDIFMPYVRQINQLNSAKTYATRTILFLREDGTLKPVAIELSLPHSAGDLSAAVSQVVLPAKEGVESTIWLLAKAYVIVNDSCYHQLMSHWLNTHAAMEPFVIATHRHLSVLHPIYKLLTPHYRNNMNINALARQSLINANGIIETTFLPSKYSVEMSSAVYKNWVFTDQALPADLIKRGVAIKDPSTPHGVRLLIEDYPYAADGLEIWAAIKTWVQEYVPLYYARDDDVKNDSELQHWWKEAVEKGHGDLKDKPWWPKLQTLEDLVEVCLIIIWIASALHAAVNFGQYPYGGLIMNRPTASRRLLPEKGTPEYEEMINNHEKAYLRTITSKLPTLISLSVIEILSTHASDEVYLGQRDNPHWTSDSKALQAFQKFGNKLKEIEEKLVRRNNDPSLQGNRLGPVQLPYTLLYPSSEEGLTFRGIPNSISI
Experiment: Inhibition of soybean lipoxygenase
Format: functional
Conditions: not given
How it was run: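 Soybean lipoxygenase, 220 U/ml, with sodium linoleate (100 μM) substrate, pH 9, 28 °C, 5 min; IC50 determined.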

| IC50 | Compound |
| --- | --- |
| 48 µM | CCOC(=O)C(CS)NC(=O)C1CCCN1C(=O)C(C)c1ccc2cc(OC)ccc2c1 (stereo unspecified) |
| 35 µM | COc1ccc2cc(C(C)C(=O)N3CCCC3C(=O)NCCS)ccc2c1 (stereo unspecified) |
| 200 µM | CCOC(=O)C(CS)NC(=O)C1CCCN1C(=O)Cc1c(C)n(C(=O)c2ccc(Cl)cc2)c2ccc(OC)cc12 (stereo unspecified) |

Test system: Rattus norvegicus
Experiment: Gastrointestinal toxicity in rat at 84 umol/kg, sc
Format: organism-based
Conditions: in vivo
How it was run: (§3)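 Female rats dosed sc once daily for four days. Mortality, perforating GI ulcer incidence, melena defecation and body weight loss recorded 24 h after last dose.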

| Compound | Activity |
| --- | --- |
| COc1ccc2c(c1)c(CC(=O)N1CCCC1C(=O)NCCS)c(C)n2C(=O)c1ccc(Cl)cc1 (stereo unspecified) | Non-toxic |
| CCOC(=O)C(CS)NC(=O)C1CCCN1C(=O)Cc1c(C)n(C(=O)c2ccc(Cl)cc2)c2ccc(OC)cc12 (stereo unspecified) | Non-toxic |
| COc1ccc2c(c1)c(CC(=O)O)c(C)n2C(=O)c1ccc(Cl)cc1 [INDOMETHACIN] | Toxic |

Test system: Rattus norvegicus
Experiment: Gastrointestinal toxicity in rat at 1350 umol/kg, sc
Format: organism-based
Conditions: in vivo
How it was run: as §3

| Compound | Activity |
| --- | --- |
| CCOC(=O)C(CS)NC(=O)C1CCCN1C(=O)C(C)c1ccc2cc(OC)ccc2c1 (stereo unspecified) | Non-toxic |
| COc1ccc2cc([C@H](C)C(=O)O)ccc2c1 [NAPROXEN] | Toxic |
| COc1ccc2cc(C(C)C(=O)N3CCCC3C(=O)NCCS)ccc2c1 (stereo unspecified) | Non-toxic |

Test system: Rattus norvegicus
Experiment: Decrease in triglyceride level in rat at 56 umol/kg, ip
Design: scale not given: the % may be the effect or the level left
Conditions: route intraperitoneal

| Compound | Activity |
| --- | --- |
| CCOC(=O)C(CS)NC(=O)C1CCCN1C(=O)C(C)c1ccc2cc(OC)ccc2c1 (stereo unspecified) | 68.7% |
| CCOC(=O)C(CS)NC(=O)C1CCCCN1C(=O)C(C)c1ccc2cc(OC)ccc2c1 (stereo unspecified) | 21.3% |

Test system: Rattus norvegicus
Experiment: Decrease in triglyceride level in rat at 200 umol/kg, ip
Design: scale not given: the % may be the effect or the level left
Conditions: route intraperitoneal

| Compound | Activity |
| --- | --- |
| CCOC(=O)C(CS)NC(=O)C1CCCN1C(=O)Cc1c(C)n(C(=O)c2ccc(Cl)cc2)c2ccc(OC)cc12 (stereo unspecified) | 55.7% |

Test system: Rattus norvegicus
Experiment: Decrease in LDL cholesterol level in rat at 56 umol/kg, ip
Design: scale not given: the % may be the effect or the level left
Conditions: route intraperitoneal

| Compound | Activity |
| --- | --- |
| CCOC(=O)C(CS)NC(=O)C1CCCN1C(=O)C(C)c1ccc2cc(OC)ccc2c1 (stereo unspecified) | 55% |
| CCOC(=O)C(CS)NC(=O)C1CCCCN1C(=O)C(C)c1ccc2cc(OC)ccc2c1 (stereo unspecified) | 52% |

Test system: Rattus norvegicus
Experiment: Decrease in LDL cholesterol level in rat at 200 umol/kg, ip
Design: scale not given: the % may be the effect or the level left
Conditions: route intraperitoneal

| Compound | Activity |
| --- | --- |
| CCOC(=O)C(CS)NC(=O)C1CCCN1C(=O)Cc1c(C)n(C(=O)c2ccc(Cl)cc2)c2ccc(OC)cc12 (stereo unspecified) | 48.4% |

Test system: Rattus norvegicus
Experiment: Decrease in total cholesterol level in rat at 56 umol/kg, ip
Design: scale not given: the % may be the effect or the level left
Conditions: route intraperitoneal

| Compound | Activity |
| --- | --- |
| CCOC(=O)C(CS)NC(=O)C1CCCN1C(=O)C(C)c1ccc2cc(OC)ccc2c1 (stereo unspecified) | 58% |
| CCOC(=O)C(CS)NC(=O)C1CCCCN1C(=O)C(C)c1ccc2cc(OC)ccc2c1 (stereo unspecified) | 40% |

Test system: Rattus norvegicus
Experiment: Decrease in total cholesterol level in rat at 200 umol/kg, ip
Design: scale not given: the % may be the effect or the level left
Conditions: route intraperitoneal

| Compound | Activity |
| --- | --- |
| CCOC(=O)C(CS)NC(=O)C1CCCN1C(=O)Cc1c(C)n(C(=O)c2ccc(Cl)cc2)c2ccc(OC)cc12 (stereo unspecified) | 78% |

Test system: Radical scavenging activity
Experiment: Inhibition of lipid peroxidation of rat hepatic microsomal membrane lipids at 1 mM
Conditions: Liver

| Compound | inhibition |
| --- | --- |
| NCCS | 37% |
| CCOC(=O)[C@@H](N)CS | 49% |
